# Assay outcomes (PubChem)
# The list is not random: actives were taken first. Their share in the collection is about 2.5%.
# MEKK2 mut-MEK5: MEK5 binding signal on mutant MEKK2 PB1, primary screen, biochemical, multiplex bead flow cytometry, Alexa488-MEK5. AID 1530, 2009. Alexa488-MEK5 binding to MEKK2 mutant. percent response, % at 10 µM. hit rate 0.35% among 290,000; in the data active = percent response above about 24%, passing the limit was not always enough
# ABCG2 block: ABCG2 efflux pump inhibitors, primary screen, multiplex with ABCB1, IgMXP3 cells, flow cytometry. Broad substrate specificity ATP-binding cassette transporter ABCG2 (Homo sapiens), Q9UNQ0. JC-1 efflux. inhibition, % at 6.6 µM. hit rate 0.1% among 190,000;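 active = inhibition above 80%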;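 note: 0% = DMSO and 100% = nicardipine control wells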
# Target sequence (Q9UNQ0 whole entry, looked up): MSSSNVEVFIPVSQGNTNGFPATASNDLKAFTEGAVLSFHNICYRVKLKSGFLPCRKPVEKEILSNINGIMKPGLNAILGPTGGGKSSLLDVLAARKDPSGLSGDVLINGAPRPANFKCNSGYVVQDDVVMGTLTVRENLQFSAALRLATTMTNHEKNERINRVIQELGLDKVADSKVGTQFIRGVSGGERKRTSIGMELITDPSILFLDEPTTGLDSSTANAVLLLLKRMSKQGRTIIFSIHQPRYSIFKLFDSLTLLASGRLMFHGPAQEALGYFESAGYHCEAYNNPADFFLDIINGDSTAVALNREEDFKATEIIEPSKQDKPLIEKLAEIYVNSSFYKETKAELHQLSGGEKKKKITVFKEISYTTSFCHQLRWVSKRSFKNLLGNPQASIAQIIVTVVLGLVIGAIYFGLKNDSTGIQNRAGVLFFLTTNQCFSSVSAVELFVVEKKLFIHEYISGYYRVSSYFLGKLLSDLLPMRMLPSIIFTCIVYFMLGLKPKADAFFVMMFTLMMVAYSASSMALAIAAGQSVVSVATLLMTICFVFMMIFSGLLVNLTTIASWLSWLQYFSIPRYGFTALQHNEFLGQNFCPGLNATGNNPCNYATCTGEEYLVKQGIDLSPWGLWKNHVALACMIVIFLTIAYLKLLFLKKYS
#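 Test system: ABCG2 IgMXP3 and barcoded ABCB1 CCRF-Adr cell mix; Schedule: cells with compound and JC-1, 10 min at 25 °C, rotating, no wash; Technique: flow cytometry of retained JC-1 fluorescence; Measure: % inhibition of efflux relative to nicardipine and DMSO; Controls: nicardipine high and DMSO low controls.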
# MEKK2 WT-MEK5: modulators of MEK5 binding to wildtype MEKK2, primary screen, biochemical, multiplex bead flow cytometry, Alexa488-MEK5. Mitogen-activated protein kinase kinase kinase 2 (Homo sapiens), Q9Y2U5. Alexa488-MEK5 binding to MEKK2 WT; actives lie on both sides. binding response (% of control), % at 10 µM. hit rate 1.1% among 290,000. AID 1531, 2009; in the data active = binding response below about 67% or above about 130%
# MEKK3 PB1 HTS: modulators of MEKK3-MEK5 PB1 binding, primary screen, biochemical, wildtype MEKK3, multiplex bead flow cytometry, Alexa488-MEK5 | bead-based flow cytometry, Alexa488-MEK5 binding to MEKK3; actives lie on both sides; 0 = blocked by unlabeled MEK5, 100 = vehicle | binding response (% of control), % at 10 µM | hit rate 1.4% among 290,000 | AID 1529, 2009;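 active = binding response more than 3 SD above or below the average of its plate-row segment, actives on both sides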;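 note: Alexa488 bead fluorescence after subtracting the streptavidin-only scavenger bead signal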
# ABCB1 inh: ABCB1 efflux pump inhibitors, primary screen, cell-based, multiplex, flow cytometry, ABCG2 counter-screen | ATP-dependent translocase ABCB1 (Homo sapiens), P08183 | hit rate 0.067% among 190,000 | inhibition, % at 6.6 µM | CCRF-Adr cells, JC-1 efflux | AID 1326, 2008; in the data active = inhibition above about 40%;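 note: 0% = vehicle and 100% = reference inhibitor; higher value means more JC-1 retained so stronger ABCB1 efflux block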
# Efflux pump mplx: inhibitors of Candida efflux pumps in yeast, primary screen, S. cerevisiae, Nile Red, multiplex. S. cerevisiae Candida pump triplex. inhibition, % at 10 µM. hit rate 0.44% among 330,000;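 active = plate passing quality check with inhibition over a set limit, or well fluorescence over plate mean plus 4 SD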;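 note: Nile Red retained in pooled yeast measured as flow cytometry median fluorescence; 0% = buffer negative control and 100% = Enniatin B positive control; higher means more Nile Red kept so more efflux inhibition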
# Cmpd fluor yeast: flagged as fluorescent in efflux inhibitor counter-screen; hit rate 4% among 1,700; fluorescence ratio to DMSO, % at 10 µM; shares compounds with Efflux pump mplx; S. cerevisiae AD/pABC3, compound fluorescence, flow cytometry; AID 588517;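 active = fluorescence ratio to DMSO above its plate's cutoff, the plate mean ratio plus 5 SD, cut at about 210% in these data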;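 note: unstained yeast with no Nile Red so the signal is compound autofluorescence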
# CaMdr1 efflux inh: inhibitors of Candida albicans Mdr1 efflux, confirmation, flow cytometry, singleplex, Cherry Pick1 set | shares compounds with Efflux pump mplx | S. cerevisiae AD/CaMDR1, Nile Red efflux | inhibition, % at 10 µM | hit rate 1% among 1,700 | AID 588518, 2011; in the data active = inhibition above about 26%;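 note: 0% = DMSO vehicle and 100% = reference inhibitor; higher means more Nile Red retained so more efflux inhibition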
# CaCdr2 efflux inh: inhibitors of Candida albicans Cdr2 efflux pump, confirmation, S. cerevisiae AD/CaCDR2, flow cytometry, cherry pick 1, singleplex; Nile Red retention ratio vs DMSO, % at 10 µM; shares compounds with Efflux pump mplx; hit rate 4% among 1,700; Nile Red retention; AID 588520, 2011; in the data active = Nile Red retention ratio vs DMSO above about 190%;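 note: higher ratio means more blocking of Cdr2 efflux of the dye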
# CaCdr1 efflux inh: inhibitors of Candida albicans Cdr1 efflux pump, confirmation, S. cerevisiae AD/CaCDR1, flow cytometry, cherry pick 1, singleplex. AID 588522, 2011. shares compounds with Efflux pump mplx. inhibition, % at 10 µM. hit rate 1% among 1,700. Nile Red efflux;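 active = inhibition above the screen-wide mean plus twice its standard deviation, cut at about 32% in these data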
# The depositor's hits bear a star; x = no result shown.
SMILES,MEKK2 mut-MEK5,ABCG2 block,MEKK2 WT-MEK5,MEKK3 PB1 HTS,ABCB1 inh,Efflux pump mplx,Cmpd fluor yeast,CaMdr1 efflux inh,CaCdr2 efflux inh,CaCdr1 efflux inh
Cc1cc2ccccc2n2c(SCC(=O)NCC3CCCO3)nnc12 (centres undefined),1.0,3.9,97.0,101.0,-0.2,-0.1,x,x,x,x
Nc1ccn(CC(=O)NCCc2ccccn2)c(=O)n1,x,x,x,x,x,2.8*,100.0,-0.2,104.2,0.0
N#C/C(=C\c1ccc(O)c(O)c1)C(=O)Nc1cccc2ncccc12,-2.0,x,89.0,94.0,x,0.9,107.2,-0.1,113.8,0.0
CC[n+]1c(/C=C/C=C/N(C(C)=O)c2ccccc2)sc2cc(OC)ccc21,15.0,14.2,11.0*,89.0,3.9,3.5*,346.1*,2.1,122.9,1.2
CCOc1cc2[nH]c(=S)n(Cc3ccc(C(=O)NCC(OC)OC)cc3)c(=O)c2cc1OCC,6.0,2.4,99.0,102.0,0.2,-0.1,x,x,x,x
Cc1ccnc(NC(=O)CCNC(=O)c2ccccc2Cl)c1,-1.0,x,98.0,97.0,x,0.4,x,x,x,x
Cc1cccc(C)c1-n1c(SCC(=O)N2CC(=O)Nc3ccccc32)nc2ccccc2c1=O,-4.0,22.5,103.0,99.0,9.9,8.2*,101.7,-0.2,124.8,94.6*
NC(=O)C1CCCN(CC(O)COCc2ccc(Cl)cc2)C1 (centres undefined),7.0,x,103.0,101.0,x,-0.3,x,x,x,x
COc1ccc(C(=O)Cc2nnc(C)s2)c(OC)c1,-2.0,-7.0,106.0,103.0,-0.7,8.0*,99.0,-0.1,102.9,-0.1
CN(CC(=O)NCC(=O)Nc1ccc(F)cc1)C1CCS(=O)(=O)C1 (centres undefined),x,x,x,x,x,0.0,x,x,x,x
CCNS(=O)(=O)c1ccc2c(c1)NCC2,-2.0,-3.4,91.0,90.0,1.5,12.4*,105.0,-0.1,95.1,-0.1
O=C(O)C1C2CC3C(OC(=O)C31)C2Cl (centres undefined),-2.0,-3.5,99.0,98.0,-0.4,6.5*,107.9,-0.1,106.0,0.0
CCOC(=O)c1c(NC(=O)C2CCCN(S(=O)(=O)c3ccccc3)C2)sc2c1CCCC2 (centres undefined),-2.0,37.0,95.0,101.0,3.6,-0.2,x,x,x,x
COc1ccc(-c2cc(C(=O)N3CCCC(C(F)(F)F)C3)c3ccccc3n2)cc1OC (centres undefined),x,x,x,x,x,0.4*,104.6,0.0,110.1,0.1
O=C1CSC(c2ccc([N+](=O)[O-])cc2)N1c1ccc(O)cc1 (centres undefined),-2.0,x,97.0,97.0,x,0.0,x,x,x,x
COc1ccc(Nc2nnc(Cc3ccccc3)c(=O)[nH]2)c(OC)c1,1.0,5.4,100.0,102.0,-0.6,0.5*,100.0,-0.4,104.2,0.1
COc1ccc(C2c3c(ccc4ccccc34)Oc3ncn4nc(-c5ccco5)nc4c32)cc1 (centres undefined),1.0,12.4,106.0,126.0,2.1,0.1,x,x,x,x
Cc1ccccc1CNc1nnnn1C,1.0,3.8,104.0,102.0,0.0,-0.1,x,x,x,x
CCOc1cccc2sc(N(CCN(C)C)C(=O)c3ccc(Br)s3)nc12,-1.0,3.4,105.0,90.0,0.9,0.3,x,x,x,x
Cn1ncc2c(NNC(=O)Cc3ccccc3)ncnc21,0.0,2.3,99.0,119.0,0.3,0.1,x,x,x,x
O=C(NC1CCCCC1)c1cc(F)cc2c1OCOC2,-12.0,x,86.0,80.0,x,0.1,x,x,x,x
Nc1nonc1-n1nnc(C(=O)N/N=C/c2ccc(OCc3ccccc3)cc2)c1COc1ccc(F)cc1,7.0,x,93.0,101.0,x,-0.1,x,x,x,x
COc1ccc(/C=C(\C#N)C(=O)Nc2cccc3ncccc23)cc1OC,8.0,x,107.0,117.0,x,0.2,97.2,-0.1,97.5,0.0
Cn1cc(/C=C/c2cc[n+](C)cc2)c2cc(F)ccc21,1.0,x,103.0,95.0,x,9.5*,743.4*,3.4,93.0,4.2
N=c1c2c(ncn1Cc1ccco1)Oc1c(ccc3ccccc13)C2c1ccccc1 (centres undefined),3.0,6.8,133.0,104.0,5.4,0.1,x,x,x,x
SMILES,MEKK2 mut-MEK5,ABCG2 block,MEKK2 WT-MEK5,MEKK3 PB1 HTS,ABCB1 inh,Efflux pump mplx,Cmpd fluor yeast,CaMdr1 efflux inh,CaCdr2 efflux inh,CaCdr1 efflux inh
CC(C)CCNC(=O)C(=O)NCCC1=CCCCC1,2.0,3.7,109.0,105.0,0.6,-0.2,x,x,x,x
Cn1c(CCC(N)=O)nnc1SCC(=O)Nc1ccccc1C(=O)NC1CC1,x,x,x,x,x,-0.1,x,x,x,x
CN(C(=O)CSc1ncccn1)C1CCS(=O)(=O)C1 (centres undefined),-11.0,x,88.0,86.0,x,5.3*,112.2,-0.2,116.6,0.0
O=C(Cn1nc(-c2ccc(F)cc2)ccc1=O)Nc1ccc(C(=O)NC2CC2)cc1,x,1.4,x,x,0.1,0.4*,81.2,-0.1,89.0,-0.2
O=C(Cn1cccc1C(=O)c1ccccc1)NCCN1CCOCC1,0.0,13.0,100.0,97.0,1.1,-0.1,x,x,x,x
COc1ccc(Cn2c(=O)c3[nH]cnc3n(-c3ccccc3C)c2=O)cc1,-2.0,x,99.0,100.0,x,0.8*,100.2,-0.2,116.2,0.0
Cn1cc(Br)c(C(=O)Nc2sc3c(c2C(N)=O)CCC3)n1,2.0,-0.1,101.0,100.0,-0.3,0.1,100.2,-0.2,93.0,-0.1
Cc1ccccc1OCC(=O)Nc1nnc(-c2ccco2)s1,-8.0,x,96.0,94.0,x,0.0,103.0,0.0,101.8,0.0
